Shown is part of a subset that was picked to be rich in hits.
HCT116 bCat-KO: beta-catenin-lacking colon tumor cell growth suppression | HCT116 beta-catenin knockout viability, CellTiter-Glo, 60 h; active compounds read low | viability, % at 10 µM | actives 1.5% (n = 140,000) | AID 818;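 active = viability at or under a set limit, the compound median less 4 SD, cut at about 6% in these data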;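 note: 0% = Hyamine 1622 control at 20 µM and 100% = untreated cell control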
Fibroblast inh: blocks proliferation of human lung fibroblasts | LL 47 human lung fibroblast viability, ATP luminescence; active compounds read low | viability, % at 10 µM | actives 1.1% (n = 85,000);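 active = viability at or below 50% in the single dose screen; inactive = viability above 50%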;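 note: compound exposure lasted 72 h before the ATP readout; 100% = median luminescence of untreated cell-only wells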
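Assay system: human lung fibroblast line LL 47, low passage. Input: 1,150 fibroblasts seeded per well. Times: overnight cell rest, 72 h compound treatment at 37 °C. Evaluation: % viability of median cell-only signal. Technique: luminescent ATP detection, CellTiter-Glo. Control set: cell-only wells, no compound.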
H69AR growth 86K: growth inhibitors of human H69AR lung tumor cells. viability, % at 10 µM. H69AR lung tumor viability, ATP luminescence, 72 h; active compounds read low. AID 598. actives 6% (n = 85,000);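 active = viability at or below 40%; inactive = viability above 40%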;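 note: multidrug resistant small cell line overexpressing MRP-1 efflux transporter; 100% = mean luminescence of untreated control wells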
HCT116 PTEN-null: PTEN-deleted cell growth suppression. HCT116 PTEN-null viability, CellTiter-Glo, 60 h; active compounds read low. viability, % at 10 µM. actives 1.2% (n = 140,000);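 active = viability at or below a set limit, 4 SD under the median of all tested compounds, cut at about 3.7% in these data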;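 note: PTEN knockout HCT116 line with beta catenin targeted HCT116 as companion control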
HUVEC prolif 384: blocks proliferation of human endothelial cells; HUVEC proliferation, CellTiter-Glo luminescence, 72 h; active compounds read low; viability, % at 10 µM (by protocol); actives 1.1% (n = 86,000); AID 648;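 active = viability at or below 30%; inactive = viability above 30%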;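 note: 100% = median luminescence of DMSO-only cell control wells on each plate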
An asterisk follows results filed as active; . = not tested or not shown.

SMILES | HCT116 bCat-KO | Fibroblast inh | H69AR growth 86K | HCT116 PTEN-null | HUVEC prolif 384
Cc1nc(Nc2nc(CSc3nc4ccccc4[nH]3)cc(=O)[nH]2)nc2ccccc12 | 3.6* | . | . | 3.7* | .
CCC1CCCCN1C(=O)CSc1nc2c([nH]c3ccccc32)c(=O)n1C (centres undefined) | 88.4 | 105.3 | 33.5* | 76.3 | 85.4
CC(C)Cn1c(SCC(=O)NCc2ccc(Cl)cc2)nnc1-c1cccc(S(=O)(=O)N2CCOCC2)c1 | 89.5 | 96.4 | 94.7 | 89.0 | 99.1
N=c1c2c(-c3ccccc3)c(-c3ccccc3)oc2ncn1CCCN1CCOCC1 | 40.8 | 79.3 | 45.6 | 42.9 | 8.9*
O=C(NCc1ccccc1Cl)c1cccc(C(F)(F)F)c1 | 91.1 | . | . | 89.1 | .
CCCCCn1c(=S)[nH]c2ncccc2c1=O | 85.4 | 95.7 | 94.6 | 92.9 | 94.8
CCc1nnc(NC(=O)c2ccc(S(=O)(=O)N3CCCc4ccccc43)cc2)o1 | 18.4 | 67.5 | 19.9* | 14.0 | 58.2
O=C(O)CCS(=O)(=O)c1nc(-c2cccs2)cc(C(F)(F)F)n1 | 93.9 | 92.2 | 33.0* | 103.5 | 92.7
Cc1ccc(Cn2c(SCC(=O)Nc3cc(C)on3)nc3ccccc3c2=O)cc1 | 82.0 | 35.9* | 16.7* | 84.9 | 52.7
COCCCNC(=O)c1c(NC(=O)C2COc3ccccc3O2)sc2c1CCCC2 (centres undefined) | 91.0 | 100.7 | 34.7* | 80.3 | 76.9
COC(=O)Nc1ccc(S(=O)(=O)N2CCCc3ccccc32)cc1 | 13.8 | 53.2 | 17.7* | 15.0 | 51.4
CC(C)(C)NC(=O)COC(=O)c1cc(F)c(F)cc1Cl | 101.8 | . | . | 99.1 | .
Nc1nc(NC(=O)c2ccccc2)nn1-c1ccccc1 | 92.4 | . | . | 104.7 | .
Cc1nn(-c2ccccc2)c(C)c1C(=O)OCC(=O)N1c2ccccc2NC(=O)C1(C)C | 64.1 | 94.0 | 16.9* | 57.3 | 76.1
Cc1cc(NC(=O)CSc2nc3ccccc3c(=O)n2C2CCCC2)no1 | 8.5 | 52.8 | 29.0* | 9.5 | 54.8
COc1ccc(C(=O)Oc2c(CN3CCOCC3)cc(Cl)c3cccnc23)cc1OC | . | 7.2* | 1.5* | . | 80.5
O=C1/C(=C\c2cccnc2)Sc2ccccc21 | 65.4 | . | . | 62.6 | .
CC12CC(c3ccccc3O1)N(C(=O)c1ccco1)C(=S)N2c1ccc(F)cc1 (centres undefined) | 65.6 | 87.5 | 6.4* | 54.9 | 59.6
COc1cc(CC(=O)OCC(=O)c2ccc3c(c2)OCCO3)cc(OC)c1OC | 14.9 | 53.0 | 33.3* | 12.1 | 37.6
COc1ccc(CN(C(C)=O)c2cccc(C)c2C)cc1 | 34.7 | 82.1 | 18.8* | 37.1 | 57.7
COc1ccc(OC)c(/C=N/N(C)c2ccccc2)c1 | 91.8 | 84.4 | 90.2 | 87.4 | 94.3
COC(=O)c1ccccc1CON1C(=O)C(C)(C)N(OCc2ccccc2C(=O)OC)C(=O)C1(C)C | 87.2 | 92.3 | 95.1 | 82.5 | 108.6
Cc1ccc(F)cc1NC(=O)C12CC3CC(C1)CC(n1cnc([N+](=O)[O-])n1)(C3)C2 | 65.9 | . | . | 62.4 | .
Cc1ccc(C)c(NC(=S)NC(NC(=O)OCc2ccccc2)C(Cl)(Cl)Cl)c1 (centres undefined) | 84.2 | . | . | 92.4 | .
Cc1ccc2c(C)nc(Nc3nc(CSc4nnc(C)s4)cc(=O)[nH]3)nc2c1 | 80.2 | 45.6* | 34.6* | 87.3 | 16.6*
SMILES | HCT116 bCat-KO | Fibroblast inh | H69AR growth 86K | HCT116 PTEN-null | HUVEC prolif 384
CC1(C)CC(=O)C2=C(C1)OC(N)=C(C#N)C21C(=O)N2CCCc3cccc1c32 (centres undefined) | 96.1 | 100.5 | 91.4 | 97.0 | 108.3
CN(C)CCCN(C(=O)c1ccc2c(c1)CCCC2)c1nc2ccc(Cl)cc2s1 | 3.6* | . | . | 2.7* | .
c1ccc2sc(N3CCOCC3)nc2c1 | 99.3 | 109.8 | 94.1 | . | 102.3
COc1ccc(N=Nc2nc3ccc(Br)cc3n2C)cc1 | 94.9 | . | . | 85.9 | .
COCCOc1cc(-n2ccnc2SC)c(Cl)cc1Cl | 75.5 | . | . | 82.1 | .
Cc1ccc(S(=O)(=O)N(CC(=O)NC2CCCC2)c2cccc(C)c2)cc1 | 92.7 | . | . | 86.5 | .
CCOc1ccccc1-c1nc(-c2ccc(NC(=O)Cc3ccccc3OC)cc2)no1 | 87.8 | 106.2 | 90.0 | 76.0 | 96.6
CC[C@H](C)[C@H](NC(=O)c1ccc(Cl)cc1)C(=O)OCC(=O)c1ccc2c(c1)NC(=O)CO2 | 82.2 | 20.7* | 2.6* | 93.3 | 5.4*
COc1cccc2sc(N3CCN(c4nc5ccccc5s4)CC3)nc12 | 1.8* | 73.7 | 3.2* | 2.4* | 26.4*
COc1cccc(CNC(=O)c2nnn(CC(=O)Nc3ccc(C)c(C)c3)c2N)c1 | 87.8 | 58.8 | 51.2 | 77.0 | 73.9
CCC(C)Sc1nc2c([nH]c3ccccc32)c(=O)n1C (centres undefined) | 78.6 | 84.5 | 55.3 | 75.4 | 92.0
CN(C(=O)c1ccc(C(=O)N(C)C2CCCCC2)cc1)C1CCCCC1 | . | 88.6 | 90.2 | . | 94.7
CC(=C/C(=O)O)/C(=C/c1ccccc1)C(=O)O | 90.6 | . | . | 103.6 | .
Nc1c(C(=O)NCC2CCCO2)c2nc3ccccc3nc2n1-c1ccccc1 (centres undefined) | 49.4 | 74.1 | 21.2* | 56.4 | 79.0
O=C(COc1ccccc1)N1CCN(c2ncnc3c2cnn3-c2ccccc2)CC1 | 84.9 | 96.5 | 40.0* | 83.2 | 114.7
O=C(NCc1ccco1)c1cccc(S(=O)(=O)N2CCCCC2)c1 | 87.7 | 93.5 | 87.2 | 85.9 | 90.8
CCOc1cc2[nH]c(=S)n(CCc3ccc(OC)c(OC)c3)c(=O)c2cc1OCC | 19.6 | 17.1* | 3.0* | 35.7 | 16.3*
CNC(=O)NC(=O)C(C)OC(=O)c1cc2c(s1)CCCCC2 (centres undefined) | 102.3 | . | . | 101.7 | .
Cc1ccc(-c2c(=O)n(OCc3ccccn3)c3ccccc3[n+]2[O-])cc1 | 115.4 | . | . | 103.7 | .
O=C(C1=C(c2ccccc2)C(=O)c2ccccc2C1=O)c1ccccc1 | 1.5* | . | . | 1.5* | .
CCOC(=O)C(Cc1ccccc1)C(=O)Nc1cccc2ccccc12 (centres undefined) | 89.3 | . | . | 85.0 | .
CC(=O)N1CCN(c2ccc(NC(=O)c3ccc(C(C)(C)C)cc3)cc2)CC1 | 5.9* | 96.7 | 33.5* | 5.8 | 51.2
CCOc1ccc2nc(NC(=O)CS(=O)(=O)c3ccc(C)cc3)sc2c1 | 73.4 | 85.3 | 2.2* | 79.6 | 66.3
Cc1ccc(-c2nc(NCCN3CCOCC3)c3ccccc3n2)cc1 | 11.9 | 83.8 | 44.7 | 16.9 | 77.0
COc1ccc(C=Nc2cccc3c(=O)[nH][nH]c(=O)c23)c2ccccc12 | 94.1 | 98.9 | 31.7* | 89.8 | 69.6
SMILES | HCT116 bCat-KO | Fibroblast inh | H69AR growth 86K | HCT116 PTEN-null | HUVEC prolif 384
COc1cc(N=c2c([N+](=O)[O-])nn(-c3ccc4c(c3)OCCO4)n2O)cc(OC)c1 | 0.8* | . | . | 0.3* | .
CC1CCN(C(=O)CCc2ccc(Oc3cc([N+](=O)[O-])cc([N+](=O)[O-])c3)cc2)CC1 | 84.7 | . | . | 85.3 | .
CCCCn1c(=N)n(CC(O)COc2ccc(C)cc2)c2ccccc21 (centres undefined) | 2.0* | 71.5 | 7.4* | 1.7* | 82.9
CCN(CC)c1ccc(/C=C2/SC(=O)N(C(C)C)C2=O)o1 | 5.6* | . | . | 5.2 | .
NC(=S)Nn1c(-c2ccccc2)nc2ccccc2c1=O | 103.3 | . | . | 104.0 | .
CCC(C)c1ccccc1NC(=O)COC(=O)c1ccc2[nH]c3c(c2c1)CCCC3 (centres undefined) | 57.9 | . | . | 50.6 | .
Cc1nc(Nc2nc(-c3ccccc3)cc(=O)[nH]2)nc2ccccc12 | . | 13.2* | 14.3* | . | 5.0*
